Experimental data published in ChEMBL document CHEMBL3244197, “Mercaptoimidazolylpropionic acid hydrobromide. Inhibition of tadpole collagenase and related properties” (J Med Chem, 1978).
Each block holds one molecule with its values, some of them ahead of it. Calls of active or inactive are those of the source. The calls are words filed in the database; no cut-off is given here.

Tests used:
[1] = Half life of the compound in phosphate buffer with 214 ml/min oxygen flow assessed as oxidation at 0.25 mM by Ellman's method; type: physicochemical
Outline: (§1)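 35 mL sample, 0.1 M phosphate buffer pH 7.4, oxygen-saturated; water-vapour-saturated O2 bubbled through via gas dispersion tube at 20 °C. 200 µL aliquots withdrawn over time; remaining SH titre measured by quantitative Ellman determination; half-time in hours.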

[2] = Half life of the compound in phosphate buffer with 400 ml/min oxygen flow assessed as oxidation at 0.14 mM by Ellman's method; type: physicochemical; outline: as §1
[3] = (§2) Inhibition of Rana catesbeiana tadpole collagenase using lathyritic rat skin collagen as substrate after 41 hrs by radial diffusion assay; details: read-out: I50
Outline: (§3)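 Enzyme cultured from tadpole tail fin and back skin, purified by ammonium sulfate precipitation and Sephadex G-200, concentrated 20-fold by ultrafiltration at 4 °C. Gel: Tris-buffered pH 7.6, 1% agarose with 0.1% collagen, set 2 h at 20 °C, held ≥40 h at 4 °C. Wells (3.0 mm) received 15 µL enzyme ± inhibitor. Incubation 41 h at 28 °C, then 2 h at 37 °C. Lysis-zone diameter read as radial diffusion units; concentration for 50% inhibition taken.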

[4] = system: Bacillus subtilis; experiment: Mutagenicity in repair-deficient Bacillus subtilis assessed as growth inhibition at 0.1 M; type: toxicity, organism-based; details: in vivo
Outline: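 Repair-deficient tester strains exposed to test compound at 0.10 M, with chloroacetaldehyde (0.10 M) as mutagen reference; growth inhibition scored.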

[5] = system: Mus musculus; experiment: Toxicity in Swiss-Wistar mouse assessed as body weight gain at 189 mg/kg, ip after 3 days (reference value: 20%); type: organism-based; design: dose 189 mg/kg, route intraperitoneal; details: in vivo, 72 h
[6] = system: Mus musculus; experiment: Toxicity in Swiss-Wistar mouse assessed as body weight gain at 418 mg/kg, ip after 3 days (reference value: 20%); type: organism-based; design: dose 418 mg/kg, route intraperitoneal; details: in vivo, 72 h
[7] = system: Mus musculus; experiment: Toxicity in Swiss-Wistar mouse assessed as body weight gain at 885 mg/kg, ip after 3 days (reference value: 20%); type: organism-based; design: dose 885 mg/kg, route intraperitoneal; details: in vivo, 72 h
[8] = system: Mus musculus; experiment: Toxicity in Swiss-Wistar mouse assessed as body weight gain at 1980 mg/kg, ip after 3 days (reference value: 20%); type: organism-based; design: dose 1980 mg/kg, route intraperitoneal; details: in vivo, 72 h
[9] = system: Mus musculus; experiment: Toxicity in Swiss-Wistar mouse assessed as change in health condition at 189 to 1980 mg/kg, ip after 7 days; type: organism-based; design: dose 189-1980 mg/kg, route intraperitoneal; details: in vivo, 168 h
[10] = species: Rana catesbeiana; experiment: as §2; outline: as §3
[11] = Half life of the compound in phosphate buffer with 200 ml/min oxygen flow assessed as oxidation at 0.28 mM by Ellman's method; type: physicochemical; outline: as §1
[12] = Half life of the compound in phosphate buffer with 350 ml/min oxygen flow assessed as oxidation at 0.27 mM by Ellman's method; type: physicochemical; outline: as §1
[13] = Half life of the compound in phosphate buffer with 214 ml/min oxygen flow assessed as oxidation at 0.24 mM by Ellman's method; type: physicochemical; outline: as §1
[14] = Half life of the compound in phosphate buffer with 360 ml/min oxygen flow assessed as oxidation at 0.16 mM by Ellman's method; type: physicochemical; outline: as §1

half-life at 250 µM [1]: 12.7 h | half-life at 140 µM [2]: 8.7 h | IC50 [3]: 3.8 mM
SMILES: Br.O=C(O)C(S)Cc1cnc[nH]1 (racemic)
Activity [4]: Non-toxic | Activity [5]: 22% | Activity [6]: 18% | Activity [7]: 23% | Activity [8]: 18% | Activity [9]: Non-toxic

SMILES: O=C(O)C(Br)Cc1cnc[nH]1 (racemic)
I50 [10]: inactive

half-life at 280 µM [11]: 12.8 h | half-life at 270 µM [12]: 10.9 h | IC50 [3]: ≥ 100 mM
SMILES: CC(=O)N[C@@H](CS)C(=O)O [ACETYLCYSTEINE]

half-life at 240 µM [13]: 6.4 h | half-life at 160 µM [14]: 5.3 h | IC50 [3]: 8.7 mM
SMILES: N[C@@H](CS)C(=O)O [CYSTEINE]

IC50 [3]: ≥ 100 mM
SMILES: N[C@@H](Cc1c[nH]cn1)C(=O)O [HISTIDINE]
